From ChEMBL document CHEMBL1142242, “Indanylacetic acid derivatives carrying 4-thiazolyl-phenoxy tail groups, a new class of potent PPAR alpha/gamma/delta pan agonists: synthesis, structure-activity relationship, and in vivo efficacy” (J Med Chem, 2007)
≈ marks a conversion by molar mass, not a printed value. Calls of active or inactive are those of the source. No cut-off for these calls is given here.

Key:
[1] = test system: Syrian golden hamster; experiment: Increase of HDL/LDL ratio in fat fed hyperlipidemic Golden Syrian hamster at 100 mg/kg, po after 14 days; type: functional, organism-based; design: dose 100 mg/kg; settings: Mesocricetus auratus
In short: (§1)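 Male Syrian Golden hamsters (≤7 weeks, 120-150 g) on high fat diet plus 10% fructose drinking water; bled day 10, then dosed orally once daily by weight for 14 days; necropsy day 24; EDTA plasma lipoproteins resolved by FPLC; mean ± SEM, 10 hamsters.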

[2] = test system: Syrian golden hamster; experiment: Reduction of LDL level in fat fed hyperlipidemic Golden Syrian hamster at 100 mg/kg, po after 14 days; type: functional, organism-based; design: dose 100 mg/kg; settings: Mesocricetus auratus; in short: as §1
[3] = test system: Syrian golden hamster; experiment: Reduction of VLDL level in fat fed hyperlipidemic Golden Syrian hamster at 100 mg/kg, po after 14 days; type: functional, organism-based; design: dose 100 mg/kg; settings: Mesocricetus auratus; in short: as §1
[4] = target: Cytochrome P450 2D6 (Homo sapiens, UniProt P10635); experiment: Inhibition of CYP2D6; type: ADME
Chain of Cytochrome P450 2D6 (P10635 whole entry, canonical isoform): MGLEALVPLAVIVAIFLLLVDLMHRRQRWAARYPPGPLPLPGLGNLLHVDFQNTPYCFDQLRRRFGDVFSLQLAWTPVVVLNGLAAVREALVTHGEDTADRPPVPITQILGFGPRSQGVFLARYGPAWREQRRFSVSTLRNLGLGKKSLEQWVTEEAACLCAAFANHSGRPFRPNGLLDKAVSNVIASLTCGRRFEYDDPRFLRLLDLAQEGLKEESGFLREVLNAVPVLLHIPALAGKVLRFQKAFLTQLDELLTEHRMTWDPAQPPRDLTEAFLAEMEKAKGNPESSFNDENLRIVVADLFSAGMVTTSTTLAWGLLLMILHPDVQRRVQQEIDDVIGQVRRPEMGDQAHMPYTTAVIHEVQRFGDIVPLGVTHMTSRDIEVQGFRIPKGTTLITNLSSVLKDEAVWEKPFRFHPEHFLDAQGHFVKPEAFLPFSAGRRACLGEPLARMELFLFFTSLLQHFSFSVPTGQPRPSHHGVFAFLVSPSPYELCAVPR
In short: (§2)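 Enzyme assays per CYP isoform (1A2, 2C8, 2D6, 3A4), with turnover of an appropriate fluorescent substrate as read-out; IC₅₀ reported.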

[5] = target: Peroxisome proliferator-activated receptor delta (Mus musculus, UniProt P35396); experiment: Agonist activity at mouse PPAR delta
Chain of Peroxisome proliferator-activated receptor delta (Mus musculus, UniProt P35396) (P35396 whole entry): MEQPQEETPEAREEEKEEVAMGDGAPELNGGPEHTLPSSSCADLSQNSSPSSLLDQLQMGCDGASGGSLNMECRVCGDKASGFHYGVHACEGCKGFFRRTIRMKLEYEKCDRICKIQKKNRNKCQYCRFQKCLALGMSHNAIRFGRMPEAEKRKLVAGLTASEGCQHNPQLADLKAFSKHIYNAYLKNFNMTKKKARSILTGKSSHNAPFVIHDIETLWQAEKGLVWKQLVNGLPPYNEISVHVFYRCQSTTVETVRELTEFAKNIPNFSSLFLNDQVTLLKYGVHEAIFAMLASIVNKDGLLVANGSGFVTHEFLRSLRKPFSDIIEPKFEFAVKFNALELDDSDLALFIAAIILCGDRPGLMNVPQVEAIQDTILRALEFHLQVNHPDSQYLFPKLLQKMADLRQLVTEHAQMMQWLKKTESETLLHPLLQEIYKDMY

[6] = target: Cytochrome P450 3A4 (Homo sapiens, UniProt P08684); experiment: Inhibition of CYP3A4; type: ADME; in short: as §2
Chain of Cytochrome P450 3A4 (P08684 whole entry): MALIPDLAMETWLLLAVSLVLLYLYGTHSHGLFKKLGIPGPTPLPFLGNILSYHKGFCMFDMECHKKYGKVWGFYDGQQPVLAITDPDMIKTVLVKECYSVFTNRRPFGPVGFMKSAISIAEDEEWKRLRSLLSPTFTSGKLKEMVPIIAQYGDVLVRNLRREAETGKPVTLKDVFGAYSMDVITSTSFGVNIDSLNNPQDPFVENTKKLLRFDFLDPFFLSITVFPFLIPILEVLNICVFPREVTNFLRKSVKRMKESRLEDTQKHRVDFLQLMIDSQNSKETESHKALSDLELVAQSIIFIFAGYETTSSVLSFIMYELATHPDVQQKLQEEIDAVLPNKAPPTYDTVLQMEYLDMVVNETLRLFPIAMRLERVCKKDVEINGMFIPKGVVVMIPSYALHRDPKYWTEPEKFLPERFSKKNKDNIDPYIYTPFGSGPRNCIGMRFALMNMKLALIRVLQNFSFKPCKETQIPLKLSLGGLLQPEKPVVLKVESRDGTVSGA

[7] = target: Androgen receptor (Homo sapiens, UniProt P10275); experiment: Displacement of [3H]dihydrotestosterone from human recombinant androgen receptor expressed in SF9 baculovirus cells
Chain of Androgen receptor (P10275 whole entry): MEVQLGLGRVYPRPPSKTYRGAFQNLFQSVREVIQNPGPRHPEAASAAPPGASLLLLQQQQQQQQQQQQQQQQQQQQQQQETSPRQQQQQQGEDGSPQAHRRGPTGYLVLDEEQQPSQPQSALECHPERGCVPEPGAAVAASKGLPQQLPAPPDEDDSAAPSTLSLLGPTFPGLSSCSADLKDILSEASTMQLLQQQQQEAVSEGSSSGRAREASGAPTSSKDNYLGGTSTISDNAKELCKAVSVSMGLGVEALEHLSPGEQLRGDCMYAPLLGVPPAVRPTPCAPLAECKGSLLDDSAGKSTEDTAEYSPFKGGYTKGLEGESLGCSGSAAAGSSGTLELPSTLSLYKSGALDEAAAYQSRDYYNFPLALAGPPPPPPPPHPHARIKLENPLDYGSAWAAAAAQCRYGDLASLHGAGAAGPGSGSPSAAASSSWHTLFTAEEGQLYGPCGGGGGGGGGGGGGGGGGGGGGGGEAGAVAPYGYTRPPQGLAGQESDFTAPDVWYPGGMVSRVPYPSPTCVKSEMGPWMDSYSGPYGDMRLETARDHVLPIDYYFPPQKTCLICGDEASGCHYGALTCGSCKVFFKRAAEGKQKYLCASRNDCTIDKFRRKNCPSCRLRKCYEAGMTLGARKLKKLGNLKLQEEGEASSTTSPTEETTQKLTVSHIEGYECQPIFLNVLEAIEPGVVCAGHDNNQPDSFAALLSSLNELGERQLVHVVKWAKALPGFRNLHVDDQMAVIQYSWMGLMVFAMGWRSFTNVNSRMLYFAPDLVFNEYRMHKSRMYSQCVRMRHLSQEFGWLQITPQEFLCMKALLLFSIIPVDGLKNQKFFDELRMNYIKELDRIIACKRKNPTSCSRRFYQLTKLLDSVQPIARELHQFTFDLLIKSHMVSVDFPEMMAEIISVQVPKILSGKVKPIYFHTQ

[8] = target: T1, Peroxisome proliferator-activated receptor delta (Homo sapiens, UniProt Q03181); experiment: Agonist activity at human PPAR delta by FRET assay; type: functional
T1 sequence (Q03181 whole entry): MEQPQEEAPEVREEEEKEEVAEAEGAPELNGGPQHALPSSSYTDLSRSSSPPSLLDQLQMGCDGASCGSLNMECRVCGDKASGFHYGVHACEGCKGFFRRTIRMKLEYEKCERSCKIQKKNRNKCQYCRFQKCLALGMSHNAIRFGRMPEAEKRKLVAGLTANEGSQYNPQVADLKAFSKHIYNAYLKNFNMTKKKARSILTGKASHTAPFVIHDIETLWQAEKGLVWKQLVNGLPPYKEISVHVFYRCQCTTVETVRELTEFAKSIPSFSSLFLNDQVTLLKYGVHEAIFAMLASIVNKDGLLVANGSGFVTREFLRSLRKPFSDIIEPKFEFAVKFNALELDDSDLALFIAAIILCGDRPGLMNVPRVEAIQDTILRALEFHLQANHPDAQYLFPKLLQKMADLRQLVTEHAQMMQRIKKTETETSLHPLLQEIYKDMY

[9] = target: Peroxisome proliferator-activated receptor alpha (Mus musculus, UniProt P23204); experiment: (§3) Agonist activity at mouse PPAR alpha; type: functional
[10] = target: T2, Peroxisome proliferator-activated receptor alpha (Mus musculus) (UniProt P23204); experiment: as §3; type: functional
T2 sequence (whole entry): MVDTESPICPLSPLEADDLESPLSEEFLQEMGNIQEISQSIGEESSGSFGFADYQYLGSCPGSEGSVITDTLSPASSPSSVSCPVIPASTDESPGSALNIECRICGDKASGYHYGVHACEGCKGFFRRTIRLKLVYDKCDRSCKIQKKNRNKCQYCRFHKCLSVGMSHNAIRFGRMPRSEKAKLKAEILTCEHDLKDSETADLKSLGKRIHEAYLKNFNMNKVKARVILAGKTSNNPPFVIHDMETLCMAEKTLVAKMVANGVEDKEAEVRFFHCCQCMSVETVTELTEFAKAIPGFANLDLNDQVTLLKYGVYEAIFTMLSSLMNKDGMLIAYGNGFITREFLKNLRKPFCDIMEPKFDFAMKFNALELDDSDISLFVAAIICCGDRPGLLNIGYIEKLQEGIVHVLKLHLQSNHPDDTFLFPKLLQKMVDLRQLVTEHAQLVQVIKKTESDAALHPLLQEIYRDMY

[11] = Aqueous solubility at pH 6.8; type: physicochemical
[12] = target: Cytochrome P450 2C9 (Homo sapiens, UniProt P11712); experiment: Inhibition of CYP2C9; type: ADME
Chain of Cytochrome P450 2C9 (P11712 whole entry): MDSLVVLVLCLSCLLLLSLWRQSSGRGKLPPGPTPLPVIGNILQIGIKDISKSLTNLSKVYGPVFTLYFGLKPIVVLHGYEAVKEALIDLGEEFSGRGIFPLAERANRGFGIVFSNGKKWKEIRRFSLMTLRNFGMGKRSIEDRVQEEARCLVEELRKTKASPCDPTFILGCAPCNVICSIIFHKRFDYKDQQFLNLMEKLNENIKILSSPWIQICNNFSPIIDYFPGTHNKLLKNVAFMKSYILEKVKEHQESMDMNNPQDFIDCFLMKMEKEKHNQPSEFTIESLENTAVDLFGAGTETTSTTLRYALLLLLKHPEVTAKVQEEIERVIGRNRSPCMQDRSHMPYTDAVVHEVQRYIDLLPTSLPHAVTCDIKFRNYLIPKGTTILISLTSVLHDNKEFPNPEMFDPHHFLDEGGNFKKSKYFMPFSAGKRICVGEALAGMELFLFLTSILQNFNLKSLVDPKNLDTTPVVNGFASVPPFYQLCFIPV

[13] = target: T3, Peroxisome proliferator-activated receptor alpha (Homo sapiens, UniProt Q07869); experiment: Agonist activity at human PPAR alpha by FRET assay; type: functional
T3 sequence (Q07869 whole entry): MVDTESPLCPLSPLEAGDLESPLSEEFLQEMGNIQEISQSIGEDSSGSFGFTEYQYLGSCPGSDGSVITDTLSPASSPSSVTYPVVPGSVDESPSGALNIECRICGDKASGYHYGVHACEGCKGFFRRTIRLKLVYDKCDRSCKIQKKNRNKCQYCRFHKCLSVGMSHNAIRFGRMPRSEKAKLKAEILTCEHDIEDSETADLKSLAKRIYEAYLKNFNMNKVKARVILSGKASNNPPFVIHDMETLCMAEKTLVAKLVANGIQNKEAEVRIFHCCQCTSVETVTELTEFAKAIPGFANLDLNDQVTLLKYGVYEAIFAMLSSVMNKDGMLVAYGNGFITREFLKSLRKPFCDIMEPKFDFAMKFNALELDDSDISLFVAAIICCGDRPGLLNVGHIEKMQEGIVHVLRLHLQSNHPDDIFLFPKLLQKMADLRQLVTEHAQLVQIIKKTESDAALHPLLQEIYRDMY
In short: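 Human PPARα ligand binding domain (GST-tagged) association with biotin-labeled co-activator CBP; Eu-labeled anti-GST antibody and streptavidin-APC; incubated 2 h at rt in buffer with or without compound; fluorescence read at 615 or 655 nm emission, 340 nm excitation.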

[14] = target: Estrogen receptor (Mus musculus, UniProt O08537+P19785); experiment: Displacement of [3H]O-estradiol from ER in Swiss mouse uteri; type: protein assay
[15] = target: Glucocorticoid receptor (Homo sapiens, UniProt P04150); experiment: Displacement of [H]dexamethaxone from glucocorticoid receptor in HUH cells; type: cell-based
Chain of Glucocorticoid receptor (P04150 whole entry): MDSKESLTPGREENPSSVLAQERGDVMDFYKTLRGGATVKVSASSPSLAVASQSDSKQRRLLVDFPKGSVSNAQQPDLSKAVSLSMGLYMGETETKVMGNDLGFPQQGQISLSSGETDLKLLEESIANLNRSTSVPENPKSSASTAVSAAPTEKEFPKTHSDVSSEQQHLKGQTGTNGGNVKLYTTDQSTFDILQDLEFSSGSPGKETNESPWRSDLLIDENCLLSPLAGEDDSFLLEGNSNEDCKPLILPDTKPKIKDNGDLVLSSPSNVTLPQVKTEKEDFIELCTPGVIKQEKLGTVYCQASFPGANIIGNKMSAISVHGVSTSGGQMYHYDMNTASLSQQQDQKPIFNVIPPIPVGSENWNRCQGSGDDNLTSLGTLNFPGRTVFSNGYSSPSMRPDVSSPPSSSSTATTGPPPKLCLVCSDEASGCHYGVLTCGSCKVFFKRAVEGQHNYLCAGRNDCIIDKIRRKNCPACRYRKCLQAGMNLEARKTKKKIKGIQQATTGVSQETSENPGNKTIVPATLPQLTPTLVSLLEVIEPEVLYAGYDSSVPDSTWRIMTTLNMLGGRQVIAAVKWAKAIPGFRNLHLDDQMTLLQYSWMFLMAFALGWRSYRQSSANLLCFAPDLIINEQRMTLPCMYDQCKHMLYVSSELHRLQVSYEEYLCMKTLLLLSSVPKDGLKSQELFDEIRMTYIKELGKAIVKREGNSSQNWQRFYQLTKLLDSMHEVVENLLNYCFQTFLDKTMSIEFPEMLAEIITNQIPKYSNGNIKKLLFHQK

[16] = target: Cytochrome P450 2C8 (Homo sapiens, UniProt P10632); experiment: Inhibition of CYP2C8; type: ADME; in short: as §2
Chain of Cytochrome P450 2C8 (P10632 whole entry): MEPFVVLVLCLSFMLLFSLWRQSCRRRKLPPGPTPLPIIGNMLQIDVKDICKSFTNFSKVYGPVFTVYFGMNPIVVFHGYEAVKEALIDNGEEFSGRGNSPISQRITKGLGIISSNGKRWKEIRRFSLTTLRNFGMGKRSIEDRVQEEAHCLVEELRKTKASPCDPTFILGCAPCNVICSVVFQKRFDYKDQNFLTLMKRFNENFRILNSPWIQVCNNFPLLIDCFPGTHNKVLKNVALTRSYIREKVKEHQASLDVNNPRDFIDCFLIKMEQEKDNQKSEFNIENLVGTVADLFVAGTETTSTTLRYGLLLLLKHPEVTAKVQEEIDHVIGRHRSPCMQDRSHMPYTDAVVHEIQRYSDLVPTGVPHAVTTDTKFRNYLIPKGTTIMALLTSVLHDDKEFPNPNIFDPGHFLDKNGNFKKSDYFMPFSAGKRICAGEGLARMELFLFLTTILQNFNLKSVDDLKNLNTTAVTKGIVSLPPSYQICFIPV

[17] = target: Cytochrome P450 1A2 (Homo sapiens, UniProt P05177); experiment: Inhibition of CYP1A2; type: ADME; in short: as §2
Chain of Cytochrome P450 1A2 (P05177 whole entry, the tested form may be a part): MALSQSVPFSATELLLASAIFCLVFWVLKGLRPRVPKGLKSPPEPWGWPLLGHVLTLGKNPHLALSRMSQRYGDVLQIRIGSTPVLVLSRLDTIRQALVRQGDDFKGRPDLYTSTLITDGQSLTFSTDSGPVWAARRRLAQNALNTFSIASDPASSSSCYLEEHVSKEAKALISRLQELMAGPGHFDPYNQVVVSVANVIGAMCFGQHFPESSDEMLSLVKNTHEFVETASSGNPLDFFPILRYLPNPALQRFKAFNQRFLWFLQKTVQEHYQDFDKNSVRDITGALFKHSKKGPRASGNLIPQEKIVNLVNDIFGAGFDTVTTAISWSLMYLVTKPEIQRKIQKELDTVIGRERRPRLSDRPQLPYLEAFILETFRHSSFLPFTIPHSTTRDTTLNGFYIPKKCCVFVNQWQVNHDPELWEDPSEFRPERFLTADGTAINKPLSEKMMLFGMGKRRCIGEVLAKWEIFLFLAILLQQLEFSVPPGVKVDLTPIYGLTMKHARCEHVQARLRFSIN

[18] = target: T4, Peroxisome proliferator-activated receptor alpha (Homo sapiens) (UniProt Q07869); experiment: (§4) Agonist activity at human PPAR alpha expressed in CV1 cells by GAL4 transactivation assay; type: functional, cell-based; settings: CV-1
T4 sequence (whole entry): T3 sequence (Q07869 whole entry)
In short: (§5)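 CV-1 cells plated, grown overnight at 37 °C in 5% CO₂, then transfected with GAL4-fused human PPARα ligand binding domain, pFR-LUC and pRL-SV40 reporter DNAs by lipofection. After a further overnight incubation, cells were exposed to compound or vehicle overnight. Activity was read as dual-luciferase reporter signal.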

[19] = target: T3, Peroxisome proliferator-activated receptor alpha; experiment: as §4; type: functional, cell-based, CV-1; in short: as §5
[20] = target: Progesterone receptor (Homo sapiens, UniProt P06401); experiment: Displacement of [3H]progesterone from progesterone receptor in T47D cells; type: cell-based
In short: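 Cytosol from T47D cells incubated overnight at 4 °C with ³H-progesterone at 10 nM final, with or without compound. DMSO defined total binding and 1 µM unlabelled progesterone defined nonspecific binding. Bound and free ligand were separated on a spin plate, and the flow-through was counted by scintillation.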

[21] = Cmax in mouse at 10 mg/kg, po; type: ADME, organism-based; design: dose 10 mg/kg, route oral; settings: in vivo
In short: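 Mice dosed orally in 0.5% methylcellulose vehicle; plasma Cmax reported.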

[22] = target: T1, Peroxisome proliferator-activated receptor delta; experiment: Agonist activity at human PPAR delta expressed in CV1 cells by GAL4 transactivation assay
[23] = Aqueous solubility of the compound; type: physicochemical
[24] = target: T5, Peroxisome proliferator-activated receptor gamma (Mus musculus, UniProt P37238); experiment: Agonist activity at PPAR gamma in mouse 3T3L1 cells assessed as increase in insulin receptor by IRBA; type: functional, cell-based, 3T3-L1
T5 sequence (P37238 whole entry): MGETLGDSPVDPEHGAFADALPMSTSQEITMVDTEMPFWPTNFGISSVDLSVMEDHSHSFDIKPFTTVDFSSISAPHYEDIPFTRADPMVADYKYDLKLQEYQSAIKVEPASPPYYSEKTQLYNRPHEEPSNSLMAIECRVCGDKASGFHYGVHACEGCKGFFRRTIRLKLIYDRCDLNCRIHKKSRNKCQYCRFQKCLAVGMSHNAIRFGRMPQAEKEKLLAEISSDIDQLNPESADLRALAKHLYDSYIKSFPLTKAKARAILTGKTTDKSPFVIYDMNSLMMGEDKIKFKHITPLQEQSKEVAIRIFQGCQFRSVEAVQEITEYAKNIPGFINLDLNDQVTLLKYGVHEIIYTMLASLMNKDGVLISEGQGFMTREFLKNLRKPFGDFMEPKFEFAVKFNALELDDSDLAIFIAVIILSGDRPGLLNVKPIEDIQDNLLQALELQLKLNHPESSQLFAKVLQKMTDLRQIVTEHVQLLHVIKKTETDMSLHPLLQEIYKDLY

## CC(C)OC(=O)C(C)(C)Oc1ccc(C(=O)c2ccc(Cl)cc2)cc1
[1]
  Activity: Active
[2]
  Activity: Active
[3]
  Activity: Active

## O=C(O)C[C@@H]1CCc2cc(OCCCOc3ccc(-c4nc5c(s4)CCCC5)cc3)ccc21
[4]
  IC50: > 10000 nM
[5]
  EC50: 84 nM
[6]
  IC50: > 10000 nM
[7]
  EC50: > 10000 nM
[8]
  EC50: 2.2 nM
[9]
  EC50: > 10000 nM
[10]
  Activity: 28%
[11]
  solubility: 31 µM (≈ 14.4 µg/mL)
[12]
  IC50: > 10000 nM
[13]
  EC50: 391 nM
[14]
  EC50: > 10000 nM
[15]
  EC50: > 10000 nM
[16]
  IC50: > 10000 nM
[17]
  IC50: > 10000 nM
[18]
  Activity: 100%
[19]
  EC50: 152 nM
[20]
  EC50: > 10000 nM
[21]
  Cmax: 20 µM
[22]
  EC50: 40 nM

## CCCc1c(OCCCOc2ccc3c(c2)CC[C@H]3CC(=O)O)ccc2c(C(F)(F)F)noc12
[23]
  solubility: < 1 µM
[24]
  EC50: 42 nM
[8]
  EC50: 6 nM
[13]
  EC50: 192 nM
